In ChEMBL document CHEMBL5500359, “Identification of a new bisindolinone arresting IGROV1 cells proliferation” (Eur J Med Chem, 2024):

Columns and labels:
[1] = system: Panel NCI-60 (60 carcinoma cell lines); test: Cell growth inhibition of human Panel NCI-60 (60 carcinoma cell lines) incubated for 48 hrs by SRB assay; assay type: functional
How it was run: (§1)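 NCI-60 five-concentration screen: lines seeded 5×10^3–4×10^4 cells/well depending on line; compound diluted in fresh medium at scalar concentrations 0–100 or 0–1000 μM; 48 h exposure, in situ fixation, sulforhodamine B protein staining, optical density read; GI50, TGI and LC50 per NCI procedures; panel mean = mean graph midpoint.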

[2] = Cell growth inhibition of human Leukemia cancer cells incubated for 48 hrs by SRB assay; assay type: functional; how it was run: as §1
Prostatic carcinoma cell = test: Cell growth inhibition of human Prostate carcinoma cells incubated for 48 hrs by SRB assay; assay type: functional; how it was run: as §1
Renal cancer cell line [3] = test: Cell growth inhibition of human Renal cancer cells incubated for 48 hrs by SRB assay; assay type: functional; how it was run: as §1
Breast cancer cell line [4] = test: Cell growth inhibition of human Breast cancer cells incubated for 48 hrs by SRB assay; assay type: functional; settings: read-out: LC50 (the source's name)
How it was run: (§2)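 NCI DTP five-concentration screen. Cells were seeded at 5 × 10³–4 × 10⁴ cells/well, depending on the line. Compounds were diluted in fresh medium and added at scalar concentrations over 0–1000 µM or 0–100 µM. After 48 h the cells were fixed in situ, stained with sulforhodamine B, and optical density was read. GI50, TGI and LC50 were derived by NCI procedures, and the panel mean is the mean graph midpoint.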

CNS carcinoma cell [5] = test: Cell growth inhibition of human CNS carcinoma cells incubated for 48 hrs by SRB assay; assay type: functional; how it was run: as §1
Melanoma cell line [6] = test: Cell growth inhibition of human Melanoma cells incubated for 48 hrs by SRB assay; assay type: functional; how it was run: as §1
NSCLC = test: Cell growth inhibition of human NSCLC cells incubated for 48 hrs by SRB assay; assay type: functional; how it was run: as §1
Ovarian cancer cell line [7] = test: Cytostatic activity against human Ovarian cancer cells incubated for 48 hrs by SRB assay; assay type: functional; how it was run: as §1
Renal cancer cell line [8] = test: Cytostatic activity against human Renal cancer cells incubated for 48 hrs by SRB assay; assay type: functional; how it was run: as §1
CNS carcinoma cell [9] = test: Cytostatic activity against human CNS carcinoma cells incubated for 48 hrs by SRB assay; assay type: functional; how it was run: as §1
Melanoma cell line [10] = test: […] against human Melanoma cells incubated for 48 hrs by SRB assay; assay type: functional; settings: read-out: LC50 (the source's name); how it was run: as §2
Breast cancer cell line [11] = test: Cytostatic activity against human Breast cancer cells incubated for 48 hrs by SRB assay; assay type: functional; how it was run: as §1
Colon carcinoma cell [12] = test: Cytostatic activity against human Colon carcinoma cells incubated for 48 hrs by SRB assay; assay type: functional; how it was run: as §1
[13] = system: Panel NCI-60 (60 carcinoma cell lines); test: Cytostatic activity against human Panel NCI-60 (60 carcinoma cell lines) incubated for 48 hrs by SRB assay; assay type: functional; how it was run: as §1
[14] = Cytostatic activity against human Leukemia cancer cells incubated for 48 hrs by SRB assay; assay type: functional, Leukemia cell; how it was run: as §1
Colon carcinoma cell [15] = test: Cytotoxicity against human Colon carcinoma cells incubated for 48 hrs by SRB assay; assay type: functional; how it was run: as §1
Ovarian cancer cell line [16] = test: Cytotoxicity against human Ovarian cancer cells incubated for 48 hrs by SRB assay; assay type: functional; how it was run: as §1
[17] = Cytotoxicity against human Leukemia cancer cells incubated for 48 hrs by SRB assay; assay type: functional; settings: Leukemia cell, read-out: LC50 (the source's name); how it was run: as §2

CC[C@]1(O)C[C@H]2CN(CCc3c([nH]c4ccccc34)[C@@](C(=O)OC)(c3cc4c(cc3OC)N(C=O)[C@H]3[C@@](O)(C(=O)OC)[C@H](OC(C)=O)[C@]5(CC)C=CCN6CC[C@]43[C@@H]65)C2)C1 [VINCRISTINE]
GI50 [1]: 0.2 µM
GI50 [2]: 0.1 µM
GI (Prostatic carcinoma cell): 0.13 µM
GI50 (Renal cancer cell line [3]): 0.32 µM
CC50 (Breast cancer cell line [4]): 0.32 µM
GI50 (CNS carcinoma cell [5]): 0.13 µM
GI (Melanoma cell line [6]): 0.16 µM
GI (NSCLC): 0.25 µM

COc1cc2c(c(OC)c1OC)/C(=C\c1ccc3ccc4ccc(/C=C5/C(=O)Nc6cc(OC)c(OC)c(OC)c65)nc4c3n1)C(=O)N2
GI50 [1]: 12.9 µM
TGI (Ovarian cancer cell line [7]): 93.3 µM
GI50 [2]: 4.27 µM
GI (Prostatic carcinoma cell): 3.39 µM
GI50 (Renal cancer cell line [3]): 26.3 µM
GI (Renal cancer cell line [8]): 74.13 µM
GI (CNS carcinoma cell [9]): 67.61 µM
CC50 (Melanoma cell line [10]): 85.1 µM
TGI (Breast cancer cell line [11]): 64.6 µM
CC50 (Breast cancer cell line [4]): 10 µM
GI50 (CNS carcinoma cell [5]): 13.8 µM
GI (Melanoma cell line [6]): 18.62 µM
GI (NSCLC): 14.45 µM
TGI (Colon carcinoma cell [12]): 5.23 µM
GI [13]: 70.79 µM

CN(C)c1ccc2[nH]c(Cl)c(/C=C3/C(=O)N(C)c4cc5c(cc43)/C(=C\c3c(Cl)[nH]c4ccc(N(C)C)cc34)C(=O)N5C)c2c1
GI50 [1]: 14.5 µM
GI50 [2]: 17 µM
GI (Prostatic carcinoma cell): 10.72 µM
GI50 (Renal cancer cell line [3]): 9.77 µM
CC50 (Breast cancer cell line [4]): 4.17 µM
GI50 (CNS carcinoma cell [5]): 7.08 µM
GI (Melanoma cell line [6]): 27.54 µM
GI (NSCLC): 18.2 µM

COc1cc2c(cc1C)NC(=O)/C2=C/c1ccc2ccc3ccc(/C=C4/C(=O)Nc5cc(C)c(OC)cc54)nc3c2n1
GI50 [1]: 5.13 µM
TGI (Ovarian cancer cell line [7]): 38.9 µM
GI50 [2]: 2.51 µM
GI (Prostatic carcinoma cell): 2.95 µM
GI50 (Renal cancer cell line [3]): 6.31 µM
GI (Renal cancer cell line [8]): 29.51 µM
GI (CNS carcinoma cell [9]): 40.74 µM
CC50 (Melanoma cell line [10]): 17.8 µM
TGI (Breast cancer cell line [11]): 25.7 µM
GI [14]: 22.91 µM
CC50 (Breast cancer cell line [4]): 3.98 µM
GI50 (CNS carcinoma cell [5]): 8.51 µM
GI (Melanoma cell line [6]): 6.03 µM
GI (NSCLC): 6.76 µM
GI (Colon carcinoma cell [15]): 46.77 µM
TGI (Colon carcinoma cell [12]): 10.2 µM
GI (Ovarian cancer cell line [16]): 77.62 µM
GI [13]: 26.3 µM

O=C1Nc2ccc(F)cc2/C1=C\c1cccc(/C=C2/C(=O)Nc3ccc(F)cc32)c1
GI50 [1]: 1.62 µM
GI50 [2]: 1.66 µM
GI (Prostatic carcinoma cell): 1.48 µM
GI50 (Renal cancer cell line [3]): 1.58 µM
GI (Renal cancer cell line [8]): 3.47 µM
GI (CNS carcinoma cell [9]): 3.24 µM
CC50 [17]: 7.41 µM
CC50 (Melanoma cell line [10]): 10.2 µM
GI [14]: 9.77 µM
CC50 (Breast cancer cell line [4]): 9.33 µM
GI50 (CNS carcinoma cell [5]): 1.35 µM
GI (Melanoma cell line [6]): 1.58 µM
GI (NSCLC): 1.82 µM
GI (Colon carcinoma cell [15]): 9.33 µM
GI (Ovarian cancer cell line [16]): 32.4 µM
GI [13]: 4.47 µM

COc1ccc(OC)c2c1NC(=O)/C2=C/c1cccc(/C=C2/C(=O)Nc3c(OC)ccc(OC)c32)c1
GI50 [1]: 5.89 µM
TGI (Ovarian cancer cell line [7]): 69.2 µM
GI50 [2]: 2.69 µM
GI (Prostatic carcinoma cell): 5.89 µM
GI50 (Renal cancer cell line [3]): 7.08 µM
GI (Renal cancer cell line [8]): 81.28 µM
GI (CNS carcinoma cell [9]): 100 µM
CC50 (Melanoma cell line [10]): 61.7 µM
TGI (Breast cancer cell line [11]): 81.3 µM
GI [14]: 95.5 µM
CC50 (Breast cancer cell line [4]): 5.37 µM
GI50 (CNS carcinoma cell [5]): 4.68 µM
GI (Melanoma cell line [6]): 7.24 µM
GI (NSCLC): 9.33 µM
TGI (Colon carcinoma cell [12]): 63.1 µM
GI [13]: 72.44 µM

O=C1Nc2ccc(Cl)cc2/C1=C\c1ccc2ccc3ccc(/C=C4/C(=O)Nc5ccc(Cl)cc54)nc3c2n1
GI50 [1]: 2.63 µM
TGI (Ovarian cancer cell line [7]): 29.5 µM
GI50 [2]: 3.09 µM
GI (Prostatic carcinoma cell): 2.45 µM
GI50 (Renal cancer cell line [3]): 2.29 µM
GI (Renal cancer cell line [8]): 17.38 µM
GI (CNS carcinoma cell [9]): 9.33 µM
CC50 (Melanoma cell line [10]): 11.5 µM
TGI (Breast cancer cell line [11]): 29.5 µM
GI [14]: 83.18 µM
CC50 (Breast cancer cell line [4]): 3.09 µM
GI50 (CNS carcinoma cell [5]): 2.15 µM
GI (Melanoma cell line [6]): 2.19 µM
GI (NSCLC): 2.57 µM
GI (Colon carcinoma cell [15]): 31.62 µM
TGI (Colon carcinoma cell [12]): 7.41 µM
GI (Ovarian cancer cell line [16]): 69.18 µM
GI [13]: 18.2 µM
